Experimental data gathered from unrelated publications.
Each line is one published result; the experiments were not run side by side.
PPARA: Peroxisome proliferator-activated receptor alpha (PPARA, Homo sapiens, UniProt Q07869)
MMP1: Interstitial collagenase (MMP1, Homo sapiens, UniProt P03956)

Structure (SMILES) | target | test | system | conditions | measurement | result
COc1ncccc1-c1cnn2ccc(N3CCN(C(=O)OC(C)C)CC3)nc12 | Myosin-IIIa (MYO3A, Homo sapiens, UniProt Q8NEV4) | binding, competition with immobilised ligand |  | 1 µM | remaining binding | 95%
Nc1ncc(-c2nc(N3CCOCC3)nc(N3CCOCC3)n2)c(C(F)F)n1 | Hepatocyte growth factor receptor (MET, Homo sapiens, UniProt P08581, M1250T) | cell-free assay, competition with immobilised ligand |  | 10 µM | remaining binding | 100%
O=C(O)C(F)(F)C(F)(F)C(F)(F)C(F)(F)C(F)(F)C(F)(F)C(F)(F)F | PPARA | reporter gene, agonist, luciferase | COS-7 |  | Emax | 92%
Cc1ncc(C)n2nc(/C=C/c3nc(N4CCCC4)cc(N4CCOCC4)n3)nc12 | Caspase-9 (CASP9, Homo sapiens, UniProt P55211) | enzyme activity, inhibitor |  | 10 µM | inhibition | 11%
C#Cc1n[nH]c2c(-c3cn([C@@H](C)c4ccccn4)c(=O)[nH]c3=O)cc(F)cc12 | Eukaryotic elongation factor 2 kinase (EEF2K, Homo sapiens, UniProt O00418) | enzyme activity, inhibitor |  | 0.1 µM | inhibition | 4.2%
N=C(N)c1ccc2cc(OC(=O)c3ccc(N=C(N)N)cc3)ccc2c1 | MMP1 | enzyme activity, inhibitor |  | 10 µM | inhibition | 0%
CC1CCC(C(C)C)C(P(=O)(c2ccccc2)c2ccccc2)C1 (stereo not drawn) | Potassium voltage-gated channel subfamily A member 5 (KCNA5, Homo sapiens, UniProt P22460) | ion current, inhibitor, patch clamp |  | 1 µM | remaining activity | -94.5%
O=S(=O)(O)C(F)(F)C(F)(F)C(F)(F)C(F)(F)C(F)(F)C(F)(F)C(F)(F)C(F)(F)F | PPARA | reporter gene, agonist, luciferase |  |  | Emax | 33%
COc1ccc(S(=O)(=O)N(CC(=O)NO)CC(C)C)cc1 | MMP1 | enzyme activity, inhibitor |  | 0.1 µM | inhibition | 2%
Clc1cccc(-c2c[nH]c3ncnc(N4CCOCC4)c23)c1 | Serine/threonine-protein kinase 4 (STK4, Homo sapiens, UniProt Q13043) | thermal stability, DSF |  | 20 µM | ΔTm | > 8 °C
Cc1nn(C)cc1-c1nc2c(N3CCN(Cc4ccc(Cl)cc4)CC3)c(Cl)cnc2[nH]1 | Serine/threonine-protein kinase 36 (STK36, Homo sapiens, UniProt Q9NRP7) | binding, competition with immobilised ligand |  | 1 µM | remaining binding | 74%
CN1CCN(c2ccc(Nc3nccc(-c4cccc([N+](=O)[O-])c4)n3)cc2C(F)(F)F)CC1 | Calcium-dependent protein kinase 1 (CDPK1, Plasmodium falciparum, UniProt P62344) | binding |  | 10 µM | remaining binding | 4.2%
O=C(Nc1cccnn1)N1CCN([C@@H]2CCOc3cc(C(F)(F)F)ccc32)CC1 | Corticotropin-releasing factor receptor 1 (CRHR1, Homo sapiens, UniProt P34998) | ligand displacement |  | 20 µM | inhibition | -62%
O=C(O)C(F)(F)C(F)(F)C(F)(F)C(F)(F)C(F)(F)C(F)(F)F | PPARA | reporter gene, agonist, luciferase | COS-7 |  | Emax | 113%
COc1cc(Nc2ncc(F)c(Nc3ccc4c(n3)NC(=O)C(C)(C)O4)n2)cc(OC)c1OC | Serine/threonine-protein kinase OSR1 (OXSR1, Homo sapiens, UniProt O95747) | binding, competition with immobilised ligand |  | 10 µM | inhibition | 71%
